# In the library only some 2.2% were active in any assay of this set; here they are far more common.
# HNF4A DNA FP: change in binding of human HNF4 alpha to DNA | P41235 | HNF4a-FITC DNA binding, fluorescence polarization, 1 h | activity change, % at 10 µM | hit rate 0.3% among 360,000; in the data active = activity change above about 30%, passing the limit was not always enough
# Target sequence (P41235 whole entry, looked up): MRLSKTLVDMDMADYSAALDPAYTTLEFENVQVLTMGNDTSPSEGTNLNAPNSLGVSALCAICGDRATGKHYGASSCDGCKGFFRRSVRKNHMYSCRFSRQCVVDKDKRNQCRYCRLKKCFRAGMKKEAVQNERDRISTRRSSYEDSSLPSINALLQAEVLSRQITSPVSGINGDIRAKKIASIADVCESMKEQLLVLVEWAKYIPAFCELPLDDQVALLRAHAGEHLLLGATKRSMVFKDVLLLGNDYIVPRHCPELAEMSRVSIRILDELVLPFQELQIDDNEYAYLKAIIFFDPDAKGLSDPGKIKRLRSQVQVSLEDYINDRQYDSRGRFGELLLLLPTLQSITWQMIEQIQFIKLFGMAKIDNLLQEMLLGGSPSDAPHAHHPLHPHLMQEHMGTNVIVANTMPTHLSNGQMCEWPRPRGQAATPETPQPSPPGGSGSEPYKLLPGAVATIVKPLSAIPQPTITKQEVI
# CSN deneddyl inh: inhibitors of human CSN-mediated cullin deneddylation; Q92905; Purified CSN, SCF-Nedd8-OG deneddylation, fluorescence polarization; inhibition, % at 12.5 µM; hit rate 0.38% among 360,000; AID 651999;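 active = pattern-corrected inhibition above about 35%, with an unprinted fluorescence ratio check between 0.5 and 1.5, limit read from the data, passing the limit was not always enough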
#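 Schedule: reaction 90 min, room temperature / Assay system: HEK293T-derived human Csn5 enzyme / Input: Csn5 at 0.24 nM final / Measure: inhibition of Csn5 cleavage, % / Control set: substrate-only high control, full reaction low control / Technique: fluorescence polarization of the substrate / Buffer or medium: Tris/NaCl/DTT buffer, pH 7.5 / Reagent: SCFSkp2-Nedd8OG substrate at 10 nM final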
# Myeloid diff 2: promotes myeloid progenitor differentiation; hit rate 1% among 360,000; ER-HoxA9 myeloid progenitors, lysozyme-GFP differentiation, flow cytometry; AID 624256; calls only at 10 µM;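 active = normalized GFP-positive differentiation at or above the plate's own cutoff, the solvent-only control mean plus 3 SD; inconclusive = no clear call, values can overlap the other calls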;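 note: cells exposed to compound for four days before flow analysis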
# Granule exo inh: lytic granule exocytosis inhibition; hit rate 0.66% among 360,000; AID 651702; inhibition, % at 10 µM; TALL-104 LAMP-1 surface exposure, flow cytometry; cells stimulated with thapsigargin and PMA;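 active = inhibition above about 55%, limit read from the data; inconclusive = no clear call, values can overlap the other calls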
# Myeloid diff: promotes myeloid progenitor differentiation; calls only; AID 651706; ER-HoxA9 myeloid progenitors, GFP/Mac1 double-positive flow; shares compounds with Myeloid diff 2; hit rate 2% among 2,300;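 active = share of green or green-and-red cells above 9 and 9% in run 1 or 4 and 3% in run 2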
# GFP autofluor: counter-screen for myeloid differentiation promoters: compound fluorescence; hit rate 7.4% among 2,300; ER-HoxA9 myeloid progenitors, no estrogen, GFP autofluorescence flow cytometry; vehicle wells 0%, positive control 100%; shares compounds with Myeloid diff 2; fluorescence response, % (no concentration beside the values);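 active = over 5% cells positive for green fluorescent reporter, or over 2% positive for both it and APC stain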
# Calls only; - = inactive; ? = inconclusive; . = no result given; + = active, no number.
SMILES,HNF4A DNA FP,CSN deneddyl inh,Myeloid diff 2,Granule exo inh,Myeloid diff,GFP autofluor
Cc1ccc(NCCCn2cnc(C(=O)Nc3ccc(C)c(C)c3)n2)cc1C,-,-,-,-,.,.
COc1ccc(N(C)S(=O)(=O)c2cccc(C(=O)OCC(=O)N3CC(C)CC(C)C3)c2)cc1 (centres undefined),-,-,-,-,.,.
CCN(CC)/C(=N\S(=O)(=O)c1ccccc1C)c1ccccc1,-,-,-,-,.,.
CCOC(=O)C1CCN(S(=O)(=O)c2ccc3c(c2)CC(C)N3C(=O)C2CCC2)CC1 (centres undefined),-,-,-,-,.,.
CC1CCCC(NC(=O)CCNC(=O)c2ccc([N+](=O)[O-])cc2)C1C (centres undefined),-,-,-,-,.,.
Cc1cccc(NS(=O)(=O)c2ccc(C)c(C(=O)NC3CCN(Cc4ccccc4)CC3)c2)c1,-,-,+,-,-,-
CCN(C(=O)CN1CCC(C(=O)OC)CC1)c1c(N)n(Cc2ccccc2)c(=O)[nH]c1=O,-,-,-,-,.,.
CC(C)C[C@@H](CNCC(=O)[C@H](C)NC(=O)c1[nH]cnc1C(=O)N[C@@H](C)CN)NC(=O)c1nc[nH]c1C(=O)N[C@@H](CC(=O)O)C(=O)O,-,-,-,-,.,.
COc1ccc([C@H]2C[C@H](n3cc(-c4ccc(F)cc4)nn3)[C@@H](O)CN2CC2CCCCC2)cc1,-,-,+,-,-,-
Cc1sc2ncnc(NCCCO)c2c1C,-,-,-,-,.,.
COc1ccc(-c2cc(C(=O)N3CCCCCC3)c3ccccc3n2)c(OC)c1,-,-,+,-,-,-
CCN(CC(=O)NCc1ccc(Cl)cc1)C(=O)CCC(=O)c1ccc(F)cc1,-,-,+,-,-,-
Cn1nc(C(=O)N2CCN(c3ccc([N+](=O)[O-])cc3)CC2)c2c1-c1ccccc1S(=O)(=O)C2,-,-,-,-,.,.
CCCCCCCC(=O)C(C)C(=O)N(C)[C@H](Cc1ccc(OC)cc1)C(=O)N(C)[C@H](C(N)=O)C(C)C (some centres undefined),-,-,-,-,.,.
CCOC(=O)c1[nH]c(C)c(C(=O)Nc2cc(OC)ccc2OC)c1C,-,-,.,-,.,.
Cc1ccc(NC(=O)CC2OC(=O)c3ccccc32)cc1S(=O)(=O)N1CCOCC1 (centres undefined),-,-,-,-,.,.
C#CC[N+]1(CC#Cc2cccc(C)c2)CCCCC1,-,-,-,-,-,-
COc1ccccc1CN1CCCC(N2CCN(c3ccccc3OC)CC2)C1 (centres undefined),-,-,-,-,.,.
CCOC(=O)c1ccc(NC(=O)CN2C(=O)CN(C(C)=O)C2=S)cc1,-,-,-,-,.,.
CC(C)(C)n1nc2c(c1NC(=O)COc1ccc(F)cc1)CS(=O)(=O)C2,-,-,-,-,.,.
Cc1ccc(N2C=Nc3ccc(C)c4nc(C)cc2c34)cc1,-,-,-,-,.,.
COc1ccc(C(=O)NCC(=O)N2CCN(c3ccc(F)cc3)CC2)cc1,-,-,-,-,.,.
CCOc1ccccc1CNC(=O)C1CCCN(c2ncnc3c2nc2n3CCCCC2)C1 (centres undefined),-,-,-,-,.,.
O=C(CSc1ccc(-c2ccco2)nn1)c1ccc(F)cc1,-,-,-,-,.,.
O=C(Nc1cccc(C(F)(F)F)c1)c1cc(S(=O)(=O)N2CCCCC2)ccc1N1CCOCC1,-,-,-,-,-,-
SMILES,HNF4A DNA FP,CSN deneddyl inh,Myeloid diff 2,Granule exo inh,Myeloid diff,GFP autofluor
Cc1ccc(-c2nn3c(C)nnc3s2)cc1NC(=O)CSc1ccc(Cl)cc1,-,-,+,-,+,-
Cc1ccc(S(=O)(=O)O/N=C2\CCCc3ccccc32)cc1,-,-,-,-,.,.
CC(=O)Oc1ccc(N(C(C)=O)S(=O)(=O)c2ccccc2)c2ccccc12,-,-,-,-,.,.
CCOC(=O)C(=CNc1cc(C)nn1-c1ccccc1)C(=O)OCC,-,-,-,-,-,-
COc1ccccc1CNC(=O)Cn1nc(C)c([N+](=O)[O-])c1C,-,-,-,-,.,.
COc1cccc(-c2sc3ccccc3c2-c2ccc(OCCN3CCCC3)cc2)c1,-,-,-,-,.,.
CCc1ccc(-n2c(=S)sc3c(=O)n(-c4ccccc4)c(SCC(=O)O)nc32)cc1,-,-,-,-,.,.
CCN(CC(=O)NCc1ccc(Cl)cc1)C(=O)CCC(=O)c1ccc(C)cc1,-,-,-,-,.,.
COc1cccc(-c2cc3nc(NCCN4CCCC4)n(C)c(=O)c3s2)c1,-,-,-,-,-,-
CCOc1cccc(CN2CCC(Oc3ccc(C(=O)N4CCCC4)cc3)CC2)c1O,-,-,-,-,.,.
CC(C)c1ccc(NC(=O)COC(=O)[C@@H]2CCCN2C(=O)c2cccs2)cc1,-,-,-,-,.,.
Cc1noc(C)c1-c1ccc(C(=O)N2CCN(C)CC2)c2occc12,-,-,-,-,.,.
Cc1nc(C(=O)Nc2cccc(Cl)c2)nn1-c1cc(OC(C)C)c(Cl)cc1Cl,-,-,+,-,-,-
N#Cc1ccsc1NC(=O)COc1ccc(-c2nnco2)cc1,-,-,-,-,.,.
O=C(/C=C/c1cccc([N+](=O)[O-])c1)Nc1ccccc1N1CCOCC1,-,-,-,-,.,.
COc1ccc(CNc2ccccc2)cc1Br,-,-,-,-,-,-
O=C(CNC(=O)c1ccc(Br)o1)Nc1ccc(N2CCCCCC2)cc1,-,-,+,-,-,-
COc1ccc(NC(=O)Nc2ccc3c(c2)C(=O)N([C@H](C)CO)C[C@H](C)[C@@H](CN(C)S(C)(=O)=O)O3)cc1,-,-,-,-,.,.
CCC1CCCCN1CCCNC(=O)c1ccc(CS(=O)(=O)c2ccccc2C)o1 (centres undefined),-,-,-,-,.,.
O=C(Oc1ccccc1C(=S)N1CCOCC1)c1cccc([N+](=O)[O-])c1,-,-,-,-,.,.
O=C(OCc1ccc(Br)cc1)c1ccncc1,-,-,-,-,.,.
COc1ccc(C(=O)N2CCN(CCCc3ccccc3)CC2)cc1OC,-,-,-,-,.,.
CCOC(=O)CSc1ccc2ccccc2n1,-,-,-,-,.,.
COc1ccccc1COC(=O)c1ccc(S(=O)(=O)N2CCOCC2)cc1,-,-,-,-,.,.
O=C(N/N=C\c1c(O)ccc2ccccc12)c1ccc(O)cc1,-,-,?,-,.,.
SMILES,HNF4A DNA FP,CSN deneddyl inh,Myeloid diff 2,Granule exo inh,Myeloid diff,GFP autofluor
Cc1ccccc1CC(=O)Nc1ccc2c(c1)c(=O)n(C)n2-c1cccs1,-,-,-,-,.,.
COc1cc(C2CC(=O)Nc3cc(C)c(C)cc32)cc(OC)c1OC (centres undefined),-,-,+,-,-,-
OCC[C@@H]1C[C@@H](O)[C@H](O)[C@@]2(CCCc3ccccc3O2)O1,-,-,-,-,.,.
COc1ccc(OC)c(NC(=O)c2csc(Cl)c2OC)c1,-,-,-,-,.,.
Cn1c(N)c(C(=O)COC(=O)c2ccco2)c(=O)n(C)c1=O,-,-,+,-,-,-
COc1ccc2nc(NC(=O)c3ccc([N+](=O)[O-])o3)sc2c1,-,-,-,-,-,-
CCN(CC)C(=O)COC(=O)c1ccc(C)c(NC(=O)c2ccco2)c1,-,-,-,-,.,.
Cc1cccc(CNc2ncc(-c3cccc([N+](=O)[O-])c3)n2C)c1,-,-,-,-,-,-
Cc1cc(C)c2oc(C(=O)N(Cc3ccccc3)c3ccccn3)cc(=O)c2c1,-,-,-,-,.,.
Oc1cc(-c2ccncc2)cc2cccnc12,-,-,+,-,-,-
Cc1cc(C)n(-c2nc3ccccc3nc2N2CCC(C)CC2)n1,-,-,-,-,.,.

# From PubChem BioAssay
